The source made the active and inactive calls. No cut-off for these calls is given here.
What was measured:
Escherichia coli [1] = assay: Inhibition of Hoechst 33342 dye in norA-deficient Escherichia coli DH10B expressing pTrc99A at 2 ug/mL by spectrofluorometer analysis; format: functional, organism-based; conditions: K-12 DH10B
Outline: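 Everted membrane vesicles were made from overnight E. coli DH10B carrying pTrcHis2C-norA or control pTrc99A. PMSF (0.1 mM final) was added before French press and DNase (0.1 mg/mL final) to the lysate. Vesicles were diluted to 80 µg protein/mL in 50 mM potassium HEPES, 8.5 mM NaCl, 2 mM MgCl2, pH 7.2. Hoechst 33342 was added, then Mg2+-ATP after the signal stabilised (~30 s). Inhibitor was added at 150–160 s. Fluorescence ex 355/em 457 nm over 300 s.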

[2] = target: T1, Quinolone resistance protein NorA (Staphylococcus aureus) (UniProt P0A0J7); assay: Inhibition of norA-mediated ethidium bromide efflux in methicillin-resistant Staphylococcus aureus SA-1199B at 5 ug/ml by spectrofluorometric analysis
T1 sequence (whole entry): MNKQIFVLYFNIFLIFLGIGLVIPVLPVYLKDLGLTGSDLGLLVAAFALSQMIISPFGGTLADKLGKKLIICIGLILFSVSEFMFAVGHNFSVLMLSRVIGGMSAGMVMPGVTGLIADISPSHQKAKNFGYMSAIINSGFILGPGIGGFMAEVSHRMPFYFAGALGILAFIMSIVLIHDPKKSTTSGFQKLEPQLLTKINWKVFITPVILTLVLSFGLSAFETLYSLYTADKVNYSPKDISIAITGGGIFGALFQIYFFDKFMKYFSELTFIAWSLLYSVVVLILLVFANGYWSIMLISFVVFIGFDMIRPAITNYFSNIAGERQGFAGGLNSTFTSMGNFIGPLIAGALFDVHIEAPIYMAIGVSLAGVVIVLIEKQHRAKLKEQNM
Outline: (§1)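 Ethidium bromide efflux from S. aureus cells in MHB II, compounds dissolved in DMSO. Reserpine 20 µg/mL as positive control and 1% DMSO as negative control; background taken from a resuspended pellet in clean medium. Fluorescence read at ex 530/em 600 nm in duplicate; mean given as percent reduction of efflux versus control.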

[3] = target: T1, Quinolone resistance protein NorA (Staphylococcus aureus); conditions: ATCC 29213
[4] = target: T1, Quinolone resistance protein NorA (Staphylococcus aureus); assay: Inhibition of norA-mediated ethidium bromide efflux in methicillin-resistant Staphylococcus aureus SA-1199B at 2.5 ug/ml by spectrofluorometric analysis
Outline: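 Whole-cell efflux assay, strain grown in Mueller Hinton II broth; compounds dissolved in DMSO, 1% DMSO in MHB II as negative control, reserpine as positive control. Background read from a pellet resuspended in clean MHB II. Fluorescence read in duplicate at ex 530 nm / em 600 nm; the mean is reported as percent reduction of efflux versus control.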

[5] = target: T1, Quinolone resistance protein NorA (Staphylococcus aureus); assay: Inhibition of norA-mediated ethidium bromide efflux in methicillin-resistant Staphylococcus aureus SA-1199B at 20 ug/ml by spectrofluorometric analysis; outline: as §1
[6] = target: T1, Quinolone resistance protein NorA (Staphylococcus aureus); assay: Inhibition of norA-mediated ethidium bromide efflux in methicillin-resistant Staphylococcus aureus SA-1199B at 10 ug/ml by spectrofluorometric analysis; outline: as §1
[7] = target: T1, Quinolone resistance protein NorA (Staphylococcus aureus); assay: Inhibition of norA in Staphylococcus aureus SA-1199B overexpressing norA assessed as fold reduction in ciprofloxacin MIC at 12.5 ug/mL by checkerboard assay
Outline: (§2)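 Checkerboard in MHB with twofold serial dilutions: ciprofloxacin 0.05–12.5 µg/mL against inhibitor 0.2–25 µg/mL. Inoculum 5 × 10⁵ cfu/mL, 20 h at 35 °C, visual MIC read-out. Fold reduction of ciprofloxacin MIC recorded at the inhibitor concentration giving it. FIC index is the sum of both drugs' FICs; ≤0.5 counts as synergy.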

Staphylococcus aureus [8] = assay: Antibacterial activity against Staphylococcus aureus ATCC 29213 […] at 0.2 to 25 ug/ml after 20 hrs by microdilution method; format: functional, organism-based
Outline: (§3)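 Broth microdilution in Mueller Hinton broth II with an inoculum of 5 × 10⁵ cfu/mL, incubated 20 h at 35 °C. MIC is the lowest concentration with no visible growth. Controls were bacteria with DMSO at up to about 1%, and ciprofloxacin. Run to CLSI/EUCAST guidelines in duplicate or more.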

Staphylococcus aureus [9] = assay: Antibacterial activity against Staphylococcus aureus SA-1199B overexpressing norA at 0.2 to 25 ug/ml after 20 hrs by microdilution method; format: functional, organism-based; outline: as §3
[10] = target: T2, Quinolone resistance protein NorA (Staphylococcus aureus, UniProt P0A0J7); assay: Inhibition of norA-mediated ethidium bromide efflux in methicillin-resistant Staphylococcus aureus SA-1199B by spectrofluorometric analysis; outline: as §1
T2 sequence (P0A0J7 whole entry): T1 sequence (whole entry)

[11] = target: T1, Quinolone resistance protein NorA (Staphylococcus aureus); assay: Inhibition of norA in Staphylococcus aureus ATCC […] assessed as fold reduction in ciprofloxacin MIC at 25 ug/mL by checkerboard assay
[12] = target: T1, Quinolone resistance protein NorA (Staphylococcus aureus); assay: Inhibition of norA in Staphylococcus aureus SA-1199B overexpressing norA assessed as fold reduction in ciprofloxacin MIC at 25 ug/mL by checkerboard assay
[13] = target: T1, Quinolone resistance protein NorA (Staphylococcus aureus); assay: Inhibition of norA in Staphylococcus aureus SA-1199B overexpressing norA assessed as fold reduction in ciprofloxacin MIC by checkerboard assay
Escherichia coli [14] = assay: Inhibition of acridine orange efflux in norA-deficient Escherichia coli DH10B expressing pTrc99A at 2 ug/mL by spectrofluorometer analysis; format: functional, organism-based; conditions: K-12 DH10B
Outline: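 Proton gradient was read with acridine orange (500 nM final) in NorA-enriched or pTrc99A control everted E. coli DH10B vesicles. Buffer: 50 mM potassium HEPES, 8.5 mM NaCl, 2 mM MgCl2, pH 7.2. Vesicles were energised with Mg2+-ATP. Valinomycin and nigericin dissipated the gradients, and norfloxacin was given at 10 µM. Fluorescence ex 494/em 530 nm.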

[15] = target: T1, Quinolone resistance protein NorA (Staphylococcus aureus); assay: Inhibition of norA in Staphylococcus aureus SA-1199B overexpressing norA assessed as fold reduction in ciprofloxacin MIC by checkerboard assay; outline: as §2
[16] = target: T1, Quinolone resistance protein NorA (Staphylococcus aureus); assay: Inhibition of norA in Staphylococcus aureus ATCC 29213 assessed as fold reduction in ciprofloxacin MIC at 12.5 ug/mL by checkerboard assay
[17] = target: T1, Quinolone resistance protein NorA (Staphylococcus aureus); conditions: SA-1199B
[18] = target: T1, Quinolone resistance protein NorA (Staphylococcus aureus); assay: Inhibition of norA in Staphylococcus aureus ATCC 29213 overexpressing norA assessed as fold reduction in ciprofloxacin MIC at 3.13 ug/mL by checkerboard assay; outline: as §2
Staphylococcus aureus [19] = assay: Antibacterial activity against Staphylococcus aureus SA-1199B overexpressing norA at 25 ug/ml after 20 hrs by microdilution method; format: functional, organism-based; outline: as §3
[20] = target: T1, Quinolone resistance protein NorA (Staphylococcus aureus); assay: Inhibition of norA in Staphylococcus aureus SA-1199B overexpressing norA assessed as fold reduction in ciprofloxacin MIC at 3.13 ug/mL by checkerboard assay; outline: as §2
Staphylococcus aureus [21] = assay: Antibacterial activity against Staphylococcus aureus ATCC […] at 25 ug/ml after 20 hrs by microdilution method; format: functional, organism-based; outline: as §3

| Structure (SMILES) | inhibition (Escherichia coli [1]) | inhibition [2] [%] | inhibition [4] [%] | inhibition [5] [%] | inhibition [6] [%] | Activity (Staphylococcus aureus [8]) | Activity (Staphylococcus aureus [9]) | IC50 [10] [µM] | other results |
| --- | --- | --- | --- | --- | --- | --- | --- | --- | --- |
| C=CCOc1ccc(C(=O)/C=C/c2cccc(OC)c2OC)cc1 | inactive |  |  |  |  |  |  |  |  |
| COc1ccc(/C=C/C(=O)c2ccc(O)cc2)c(OC)c1 | inactive | 24.1 | 17.3 | 89.6 | 62.7 | inactive | inactive | 29.1 | FICI [3]: 0.25; fractional inhibitory concentration index (FICI) [7]: 0.25 |
| COc1ccc(C(=O)/C=C/c2cccc(N(C)C)c2)c(OC)c1OC | inactive |  |  |  |  |  |  |  |  |
| CN(C)CCOc1ccc(C(=O)/C=C/c2ccccc2)cc1 | inactive | 36.1 | 21.8 | 83.6 | 56.9 | inactive | inactive | 28.4 | fractional inhibitory concentration index (FICI) [11]: > 0.5; fractional inhibitory concentration index (FICI) [12]: > 0.5 |
| COc1cc(OC)c(/C=C/C(=O)c2ccc(O)cc2)c(OC)c1 | inactive |  |  |  |  |  |  |  |  |
| COc1cc(O)cc(C)c1/C=C/C(=O)c1ccc(O)cc1 | inactive | 63.7 | 36.6 | 91.7 | 84.3 | inactive | inactive | 13.4 | inhibition [13]: Dose-dependent effect; inhibition (Escherichia coli [14]): inactive; inhibition [15]: Dose-dependent effect; fractional inhibitory concentration index (FICI) [16]: 0.25; FICI [17]: 0.25 |
| CN(C)CCOc1ccc(C(=O)/C=C/c2ccc(F)cc2)cc1 | inactive |  |  |  |  |  |  |  |  |
| COc1cccc(/C=C/C(=O)c2ccc(O)cc2)c1OC | inactive | 38 | 11.7 | 90.8 | 73.3 | inactive | inactive | 24.3 | FICI [3]: 0.25; fractional inhibitory concentration index (FICI) [7]: 0.25 |
| COc1ccc(OC)c(/C=C/C(=O)c2ccc(O)cc2)c1 | inactive | 56.6 | 23.3 | 91 | 82.7 | inactive | inactive | 15 | fractional inhibitory concentration index (FICI) [16]: 0.25; fractional inhibitory concentration index (FICI) [7]: 0.25 |
| CN(C)CCOc1ccc(C(=O)/C=C/c2cccc(F)c2)cc1 | inactive |  |  |  |  |  |  |  |  |
| CN(C)CCOc1ccc(C(=O)/C=C/c2ccc(C#N)cc2)cc1 | inactive |  |  |  |  |  |  |  |  |
| COc1ccc(CCN(C)CCCC(C#N)(c2ccc(OC)c(OC)c2)C(C)C)cc1OC (centres undefined) | inactive |  |  |  |  |  |  |  |  |
| C=CCOc1ccccc1C(=O)/C=C/c1ccc(OCC(=O)O)cc1 | inactive | 46.2 | 14.7 | 87.1 | 79.9 | inactive | inactive | 16.9 | inhibition [13]: Dose-dependent effect; fractional inhibitory concentration index (FICI) [18]: 0.25; inhibition [15]: Dose-dependent effect; FICI [17]: 0.25 |
| COc1cc(/C=C/C(=O)c2ccc(OC)c(OC)c2OC)cc(OC)c1 | inactive |  |  |  |  |  |  |  |  |
| CN(C)CCOc1ccc(C(=O)/C=C/c2ccccc2F)cc1 | inactive | 48.5 | 33.7 | 97 | 70.3 | inactive | inactive | 18.1 | fractional inhibitory concentration index (FICI) [11]: > 1; fractional inhibitory concentration index (FICI) [12]: 0.25 |
| COc1ccc(/C=C/C(=O)c2ccc(O)cc2)cc1OC | inactive | 38.3 | 14 | 87.9 | 64.3 | inactive | inactive | 26.5 | fractional inhibitory concentration index (FICI) [11]: 0.25; fractional inhibitory concentration index (FICI) [12]: 0.25 |
| COc1ccc(/C=C/C(=O)c2ccccc2OC)c(OC)c1 | inactive |  |  |  |  |  |  |  |  |
| COc1ccc(C(=O)/C=C/c2cccc(OCCN(C)C)c2)c(OC)c1OC | inactive |  |  |  |  |  |  |  | inhibition (Escherichia coli [14]): Active |
| COc1cc(/C=C/C(=O)c2cccc(OC(=O)c3ccccc3)c2)cc(OC)c1 | inactive |  |  |  |  |  |  |  |  |
| C[C@@H]1O[C@@H](Oc2c(-c3ccc(O)cc3)oc3cc(O)cc(O)c3c2=O)[C@H](OC(=O)/C=C/c2ccc(O)cc2)[C@H](O)[C@H]1OC(=O)/C=C/c1ccc(O)cc1 | inactive |  |  |  |  |  |  |  |  |
| CN(C)CCOc1ccc(C(=O)/C=C/c2ccc(N(C)C)cc2)cc1 | inactive | 96.5 | 48 | 98.7 | 97.4 | inactive | inactive | 7.7 | fractional inhibitory concentration index (FICI) [12]: inactive; fractional inhibitory concentration index (FICI) [16]: 0.5 |
| COC(=O)[C@H]1[C@H]2C[C@@H]3c4[nH]c5cc(OC)ccc5c4CCN3C[C@H]2C[C@@H](OC(=O)c2cc(OC)c(OC)c(OC)c2)[C@@H]1OC [RESERPINE] |  | 48.1 | 30 |  | 71.8 |  |  | 8.2 | FICI [3]: 0.25; FICI [17]: 0.25 |
| CN(C)CCOc1ccc(C(=O)/C=C/c2ccc(Oc3ccccc3)cc2)cc1 | inactive | 68.8 | 43.4 | 99.1 | 97.5 |  |  | 9 | Activity (Staphylococcus aureus [19]): Active; FICI [3]: 0.26; fractional inhibitory concentration index (FICI) [20]: 0.38; Activity (Staphylococcus aureus [21]): Active |
